# Compound activity as filed in PubChem.
# Rows were chosen to be rich in hits. Some 3.2% of all compounds tested hit in one or more screens of this group.
# Calb biofilm kill: mixtures killing C. albicans biofilm; C. albicans biofilm persisters + clotrimazole, fluorescence viability; primary screen in compound mixtures of four per well; AID 1242; inhibition, % at 7.6 µM; actives 0.02% (n = 120,000);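 active = inhibition above 30.3% in the primary screen of four-compound pools, then above 30% when the compound was retested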;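 also: compounds exposed to preformed 24 h biofilms for 48 h; 0% = untreated biofilm control and 100% = clotrimazole plus chlorhexidine kill blank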
#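 Incubation: 24 h biofilm formation, then 48 h compound exposure, 37 °C | Material: C. albicans biofilms | Buffer or medium: RPMI/MOPS medium, pH 7.0 | Measured by: 2-h Alamar Blue fluorescence, 535/590 nm excitation/emission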
# 14-3-3 Bad PPI: disrupts binding of bovine 14-3-3 zeta to phospho-Bad peptide; TR-FRET 14-3-3zeta/Dy647-pBad peptide displacement, 1 h; inhibition, % at 21.7 µM; actives 0.71% (n = 220,000); P63103; AID 781;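 active = inhibition above about 70%, limit read from the data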;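 also: 0% = full 14-3-3 plus peptide FRET controls and 100% = background without 14-3-3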
# Target sequence (P63103 whole entry, looked up): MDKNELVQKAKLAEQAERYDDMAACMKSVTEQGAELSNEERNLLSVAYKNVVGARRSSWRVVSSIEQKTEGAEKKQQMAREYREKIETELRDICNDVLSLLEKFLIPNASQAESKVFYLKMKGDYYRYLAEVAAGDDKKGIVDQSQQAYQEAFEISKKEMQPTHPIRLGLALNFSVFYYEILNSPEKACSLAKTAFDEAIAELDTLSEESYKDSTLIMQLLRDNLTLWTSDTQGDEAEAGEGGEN
# Mcl1 Noxa PPI: Mcl-1/Noxa interaction inhibition; TR-FRET Mcl-1/Noxa peptide binding, 2 h; inhibition, % at 21.7 µM; actives 1.5% (n = 220,000); AID 1022;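 active = compounds that cut the protein-peptide binding signal by more than 50% relative to plate controls in a single-dose test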;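 also: His-tagged Mcl-1 with rhodamine Noxa BH3 peptide and terbium anti-His antibody; 0% = Mcl-1 plus Noxa peptide wells and 100% = peptide-only wells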
# Target sequence (Q07820 whole entry, looked up): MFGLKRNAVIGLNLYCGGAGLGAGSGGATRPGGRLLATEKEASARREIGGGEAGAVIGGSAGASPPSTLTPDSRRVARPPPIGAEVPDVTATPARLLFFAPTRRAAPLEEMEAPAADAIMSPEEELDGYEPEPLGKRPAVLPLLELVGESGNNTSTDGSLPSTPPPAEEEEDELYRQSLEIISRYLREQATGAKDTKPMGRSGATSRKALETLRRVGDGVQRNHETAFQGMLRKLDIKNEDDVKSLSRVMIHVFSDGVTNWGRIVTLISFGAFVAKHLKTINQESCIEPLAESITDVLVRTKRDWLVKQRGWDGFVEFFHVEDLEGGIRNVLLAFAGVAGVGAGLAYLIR
# Mcl1 Bid PPI: disrupts binding of human Mcl-1 to Bid peptide | Q07820 | TR-FRET Mcl-1/Bid-Dy647 peptide binding, 1536-well | inhibition, % at 21.7 µM | actives 0.97% (n = 220,000);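 active = compounds that cut the binding signal by more than half at the single screening dose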;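 also: His-tagged Mcl-1 with europium anti-His antibody binding Bid BH3 peptide; 0% = Mcl-1 plus peptide wells and 100% = peptide-only wells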
# Mcl-1 Bim block: human Bim-Mcl-1 interaction inhibition; Q07820; Bead-based flow cytometry, Bim peptide-Mcl-1 binding; inhibition, % at 10 µM; actives 0.1% (n = 190,000); in the data active = inhibition above about 40%;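 also: 0% = no compound tracer wells and 100% = peptide blocker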
# Hck-Nef inh: blocks Nef-activated human Hck kinase; P08631; actives 0.68% (n = 220,000); Recombinant Hck-YEEI plus Nef, Z-Lyte FRET kinase assay; inhibition, % at 20 µM;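 active = Hck-Nef kinase inhibition above about 50%, limit read from the data; inactive = inhibition below that limit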;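 also: 0% = DMSO with Hck plus Nef and 100% = Hck alone without Nef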
# An asterisk follows results filed as active; . = no result shown; [ ] = dose if it differs, or a comment.
SMILES,Calb biofilm kill,14-3-3 Bad PPI,Mcl1 Noxa PPI,Mcl1 Bid PPI,Mcl-1 Bim block,Hck-Nef inh
Cc1ccc2c(c1)/C(=N/N1C(=O)c3ccccc3C1=O)C(=O)N2,14,-8,16,-4,0,1
c1ccc(Nc2cccc(Nc3ccccc3)c2)cc1,16,29,88*,20,-6,26
CN(C)CCCOc1cccc(Oc2ccccc2)c1,5,58,25,52*,-3,5
COc1cc(/C=C/C(=O)CC(=O)/C=C/c2ccc(O)c(OC)c2)ccc1O,12,-7,51*,1,12,1
COc1cccc(-c2nc(NCCN3CCOCC3)c3ccccc3n2)c1O,.,-16,51*,-78,14,1
Cc1cc(-n2c(=O)c(C#N)cc3c(=O)n4cccc(C)c4nc32)no1,.,2,16,8,2,190*
COc1ccc(N2CCN(Cc3nc(-c4ccc(Cl)cc4Cl)no3)CC2)cc1,13,-7,56*,-79,-1,5
O=C(Nc1cccnc1)c1ccco1,.,15,-10,-15,9,0
Cc1[nH]c2ccccc2c1C(=O)C(=O)NCc1cccs1,-3,1,3,-3,5,22
CCN(CC)C(=O)CSc1nc(N)c(C(=O)Nc2ccc(OC)cc2)s1,13,11,3,-71,-1,-6
CC1CCN(C(c2cccs2)c2nnnn2Cc2ccccc2)CC1 (stereo not drawn),.,79*,11,20,-1,-26
O=S(=O)(Nc1ccc(N=Nc2ccc(O)c3ccccc23)cc1)c1ccccc1,13,-13,59*,-29,1,1
O=C(Nc1nc(-c2ccccn2)cs1)c1ccc([N+](=O)[O-])o1,29,-2,90*,-16,.,8
Cn1c2ccccc2c2cc(C(=O)NNC(=O)CCl)sc21,19,-6,60*,-38,0,7
CCCCOc1ncnc2c1[nH]c1ccc(F)cc12,.,-13,1,-3,0,1
CCCCC(=O)Nc1ccc(C(=O)Nc2nc(CC(=O)OCC)cs2)cc1,.,0,4,-1,0,1
O=C(Cc1cc(=O)oc2cc(O)ccc12)NCC1CCC(C(=O)O)CC1 (stereo not drawn),.,-4,-7,11,-3,62*
CCOc1ccc(CNC(=S)N/N=C\c2ccc([N+](=O)[O-])cc2)cc1,.,11,54*,45,-7,0
O=[N+]([O-])c1ccc(Sc2cccc[n+]2[O-])c2nonc12,18,6,62*,-115,.,-147
CC(C)OCCCn1c(-c2ccco2)nc2nc3ccccc3nc21,.,-11,23,-11,0,131*
Cc1cc(-c2nc3c4c5c(sc4[nH]c(=O)n3n2)CCC5)c(C)o1,.,49,101*,73*,1,9
O=c1cc(-c2ccccc2)c2cc(Cl)c(O)c(CN3CCOCC3)c2o1,7,-3,-3,-42,.,-24
COc1cccc(-c2cc(C(F)(F)F)nc(N3CCOCC3)n2)c1,.,-5,-15,-24,0,0
Cc1ccc(S(=O)(=O)N2CCC(=O)N(C(COCc3ccc(C(F)(F)F)cc3)Cc3ccccc3)CC2)cc1 (stereo not drawn),-4,82*,-5,-3,0,-4
CCc1ccc(NC(=S)NC2CC3CCC(C2)N3Cc2ccco2)cc1 (stereo not drawn),.,-3,4,96*,-5,-1
SMILES,Calb biofilm kill,14-3-3 Bad PPI,Mcl1 Noxa PPI,Mcl1 Bid PPI,Mcl-1 Bim block,Hck-Nef inh
NC(=O)c1cc2ccc(O)cc2oc1=NCc1ccccc1,.,3,2,-11,-3,104*
O=C(NCc1ccccc1)C1=C[C@@H](c2coc3ccccc3c2=O)C[C@@H](OCc2ccc(CO)cc2)O1,19,2,11,9,0,-17
CC1(C)Cc2c(c(-c3ccco3)nc3sc4c(NCC5CCCO5)ncnc4c23)CO1 (stereo not drawn),5,9,51*,-3,7,4
O=C(CSc1ncnc2scc(-c3ccccc3)c12)N1CCN(Cc2ccc3c(c2)OCO3)CC1,25,-15,61*,-38,-4,7
CCOC(=O)c1cc2c(=O)n3cccc(C)c3nc2n(Cc2cccnc2)c1=N,.,.,.,.,.,32
O=C(CSc1nc(Cc2ccccc2)nc2ccccc12)Nc1ccc2c(c1)OCCO2,.,16,0,58*,-2,4
O=C(CCCN1C(=O)c2ccccc2C1=O)Nc1cccc(S(=O)(=O)NC2=NCCC2)c1,5,-11,16,-31,0,-11
NC(=O)N/N=C/c1coc2ccc(O)cc2c1=O,5,0,-11,-17,.,31
COc1ccccc1C(=O)O/N=C(/c1ccncc1)c1ccc([N+](=O)[O-])cc1,11,-1,13,-17,1,-40
COCCn1c(SCC(=O)Nc2ccc(C)cc2C)nc2c(oc3ccccc32)c1=O,6,5,-14,39,0,3
COC(=O)c1nn(-c2cccc(C(F)(F)F)c2)c(=O)cc1Sc1ccccn1,.,2,-9,-16,0,0
Cc1ccc(S(=O)(=O)c2c(N)n(CCCO)c3nc4ccccc4nc23)cc1,.,15,-1,13,1,81*
CCc1ccccc1NS(=O)(=O)c1ccc2[nH]cc(C(=O)NCC3CCCO3)c(=O)c2c1 (stereo not drawn),.,36,72*,59*,-2,1
c1ccc(N2CCN(C3CCSC3)CC2)cc1 (stereo not drawn),.,71*,14,17,0,-2
O=C1CSC(c2cccnc2)N1CCc1ccccn1 (stereo not drawn),19,-4,-5,-9,.,11
CN(C)c1ccc(-c2nnc(-c3ccc(S(=O)(=O)C(F)F)cc3)o2)cc1,.,15,27,73*,1,-1
CCc1ccc(/C=C(/C#N)C(N)=S)s1,10,-10,14,-32,-1,23
CCOC(=O)c1sc2nc(NC(=O)COc3ccccc3)sc2c1C,.,0,55*,-5,-4,4
CC(C)(C)C1CCC(OCC(O)CN2CCCC2)CC1 (stereo not drawn),8,-5,11,-35,-2,16
N#Cc1ccc(CO/N=C/c2ccccc2)cc1,15,-4,-4,89*,0,24
O=C(CN1CCN(C(=O)c2ccco2)CC1)Nc1c2c(nc3c1CCC3)CCCC2,.,31,-19,51*,-5,-1
Cc1cccc(N=C2NC(=O)/C(=C/C=C/c3ccco3)S2)c1,3,2,106*,31,-5,29
C/C(=N\NC(=O)c1ccccn1)c1ccc(Cl)cc1,13,-6,0,-56,.,23
